Data as given in ChEMBL document CHEMBL5705892, “MK-2206, an allosteric Akt inhibitor, enhances antitumor efficacy by standard chemotherapeutic agents or molecular targeted drugs in vitro and in vivo” (Mol Cancer Ther, 2010).

Legend:
NCI-H23 = test: Synergistic antiproliferative activity against human NCI-H23 cells assessed as combination index at ED75 measured after 72 hrs in presence of erlotinib by celltiter-glo assay; assay type: functional
A2780 [1] = test: Synergistic antiproliferative activity against human A2780 cells assessed as combination index at ED75 measured after 72 hrs in presence of 5-FU by celltiter-glo assay; assay type: functional
Outline: (§1)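 Cells were seeded at 2–3 × 10³ per well in RPMI 1640 with 10% FBS. At 24 h, MK-2206 and the partner drug were added simultaneously at constant concentration ratios spanning each agent's IC₅₀, for 72 h. Growth was read as cellular ATP by CellTiter-Glo. CI was taken from median-effect plots of each agent alone and in combination (Chou–Talalay), at ED₅₀, ED₇₅ and ED₉₀.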

SK-BR-3 [2] = test: Synergistic antiproliferative activity against lapatinib pretreated human SK-BR-3 cells assessed as combination index at ED90 measured after 72 hrs by celltiter-glo assay; assay type: functional
NCI-H358 = test: Synergistic antiproliferative activity against human NCI-H358 cells assessed as combination index at ED50 measured after 72 hrs in presence of erlotinib by celltiter-glo assay; assay type: functional
SK-BR-3 [3] = test: Synergistic antiproliferative activity against lapatinib pretreated human SK-BR-3 cells assessed as combination index at ED75 measured after 72 hrs by celltiter-glo assay; assay type: functional
HCC70 [4] = test: Synergistic antiproliferative activity against lapatinib pretreated human HCC70 cells assessed as combination index at ED50 measured after 72 hrs by celltiter-glo assay; assay type: functional
HCC1954 = test: Synergistic antiproliferative activity against human HCC1954 cells assessed as combination index at ED50 measured after 72 hrs in presence of lapatinib by celltiter-glo assay; assay type: functional
Outline: (§2)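 Cells grown in RPMI 1640 with 10% heat-inactivated FBS at 37°C, 5% CO₂. Seeded at 2 to 3 × 10³ per well; drugs added 24 h later. […] Viability read as cellular ATP by CellTiter-Glo. CI calculated by Chou–Talalay from median-effect plots at ED50, ED75 and ED90.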

MDA-MB-468 [5] = test: Synergistic antiproliferative activity against lapatinib pretreated human MDA-MB-468 cells assessed as combination index at ED90 measured after 72 hrs by celltiter-glo assay; assay type: functional
[6] = In vivo inhibition of AKT phosphorylation at S473 residue in human NCI-H292 cells xenografted mouse at 120 mg/kg, po administered as single dose measured after 12 hrs by Western blot analysis relative to control; assay type: functional
NCI-H1703 = test: Synergistic antiproliferative activity against human NCI-H1703 cells assessed as combination index at ED25 to ED90 measured after 72 hrs in presence of carboplatin by celltiter-glo assay; assay type: functional
NCI-H441 = test: Induction of apoptosis in human NCI-H441 cells assessed as fold induction of capsase-3/7 activity measured after 24 to 48 hrs in presence of gemcitabine by caspase-glo 3/7 assay; assay type: functional; conditions: time 24-48 hrs
A2780 [7] = test: Synergistic antiproliferative activity against human A2780 cells assessed as combination index at ED90 measured after 72 hrs in presence of carboplatin by celltiter-glo assay; assay type: functional; outline: as §1
UMC-11 = test: Synergistic antiproliferative activity against human UMC-11 cells assessed as combination index at ED25 to ED90 measured after 72 hrs in presence of carboplatin by celltiter-glo assay; assay type: functional
HCC70 [8] = test: Synergistic antiproliferative activity against human HCC70 cells assessed as combination index at ED50 measured after 72 hrs in presence of lapatinib by celltiter-glo assay; assay type: functional; outline: as §2
NCI-H460 [9] = test: Synergistic antiproliferative activity against human NCI-H460 cells assessed as combination index at ED75 measured after 72 hrs in presence of carboplatin by celltiter-glo assay; assay type: functional
NCI-N87 = test: Antiproliferative activity against human NCI-N87 cells assessed as reduction in cell proliferation measured after 72 hrs by celltiter-glo assay; assay type: functional, cell-based; conditions: NCI-N87, 72 h
Outline: (§3)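 Cells in RPMI 1640 with 10% heat-inactivated FBS at 37°C and 5% CO₂ were seeded at 2 to 3 × 10³ per well. […] Growth was read as cellular ATP by CellTiter-Glo.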

HCC827 = test: Synergistic antiproliferative activity against human HCC827 cells assessed as combination index at ED90 measured after 72 hrs in presence of erlotinib by celltiter-glo assay; assay type: functional; outline: as §2
MDA-MB-468 [10] = test: Synergistic antiproliferative activity against lapatinib pretreated human MDA-MB-468 cells assessed as combination index at ED75 measured after 72 hrs by celltiter-glo assay; assay type: functional
[11] = Toxicity in human SK-OV-3 cells xenografted CB17/icr SCID mouse assessed as body weight loss at 60 to 120 mg/kg, po administered 3 times per week for 2 weeks starting 2 hrs post lapatinib treatment and measured during compound dosing; assay type: organism-based; conditions: in vivo, 336 h, dose 60-120 mg/kg
Outline: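 SK-OV-3 cells in 50% Matrigel/PBS injected s.c. into flank of female C.B-17/ICR-scid mice; dosing began after 3 wk, randomized at mean tumour 0.13 cm³ (n = 5). Lapatinib 100 mg/kg p.o. in distilled water 5 d/wk for 2 wk; MK-2206 in 30% Captisol p.o. days 0, 2, 4, 7, 9, 11. Body weight and physical signs monitored.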

SK-OV-3 [12] = test: Synergistic antiproliferative activity against human SK-OV-3 cells assessed as combination index at ED90 measured after 72 hrs in presence of lapatinib by celltiter-glo assay; assay type: functional
A-431 = test: Synergistic antiproliferative activity against human A-431 cells assessed as combination index at ED75 measured after 72 hrs in presence of erlotinib by celltiter-glo assay; assay type: functional; outline: as §1
NCI-H460 [13] = test: Synergistic antiproliferative activity against human NCI-H460 cells assessed as combination index at ED25 to ED90 measured after 72 hrs in presence of carboplatin by celltiter-glo assay; assay type: functional
HCC70 [14] = test: Antiproliferative activity against human HCC70 cells assessed as reduction in cell proliferation measured after 72 hrs by celltiter-glo assay; assay type: functional, cell-based; conditions: HCC70, 72 h; outline: as §3
HCC70 [15] = test: Synergistic antiproliferative activity against human HCC70 cells assessed as combination index at ED90 treated 24 hrs prior to lapatinib and measured after 72 hrs by celltiter-glo assay; assay type: functional; conditions: time 96 hrs
[16] = Toxicity in human NCI-H292 cells xenografted CD-1 mouse assessed as death at 360 mg/kg, po administered once a week for 2 weeks and measured during compound dosing; assay type: organism-based; conditions: in vivo, 336 h
Outline: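 NCI-H292 cells in 50% Matrigel/PBS injected s.c. into flank of female CD1-nude mice; dosing began after 2 wk at mean tumour 0.2 cm³, n = 5/group. […] Body weight and signs monitored; treatment ended day 16.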

BT-474 = test: Synergistic antiproliferative activity against human BT-474 cells assessed as combination index at ED75 measured after 72 hrs in presence of docetaxel by celltiter-glo assay; assay type: functional; outline: as §2
SK-OV-3 [17] = test: Synergistic antiproliferative activity against human SK-OV-3 cells assessed as combination index at ED75 measured after 72 hrs in presence of lapatinib by celltiter-glo assay; assay type: functional

Cl.NC1(c2ccc(-c3nc4ccn5c(=O)[nH]nc5c4cc3-c3ccccc3)cc2)CCC1
CI75 (NCI-H23): 0.46
CI75 (A2780 [1]): 0.54
CI90 (SK-BR-3 [2]): 0.18
CI50 (NCI-H358): 0.44
CI75 (SK-BR-3 [3]): 0.18
CI50 (HCC70 [4]): 0.18
CI50 (HCC1954): 0.18
CI90 (MDA-MB-468 [5]): 0.18
inhibition in vivo at 120 mg/kg [6]: 53.1%
CI (NCI-H1703): 0.53
fold change (FC) (NCI-H441): 2.3
CI90 (A2780 [7]): 0.38
CI (UMC-11): 1.36
CI50 (HCC70 [8]): 0.46
CI75 (NCI-H460 [9]): 0.3
IC50 (NCI-N87): 1600 nM
CI90 (HCC827): 0.12
CI75 (MDA-MB-468 [10]): 0.18
Activity [11]: Non-Toxic
CI90 (SK-OV-3 [12]): 0.25
CI75 (A-431): 0.21
CI (NCI-H460 [13]): 0.3
IC50 (HCC70 [14]): 300 nM
CI90 (HCC70 [15]): 0.18
Activity [16]: Non-Toxic
CI75 (BT-474): 0.8
CI75 (SK-OV-3 [17]): 0.13
